Results taken from ChEMBL document CHEMBL3872205, “Design, synthesis and evaluation of novel potent angiotensin II receptor 1 antagonists” (Eur J Med Chem, 2016).

Experiments:
[1] = AUC (0 to infinity) in Wistar rat brain at 30 mg/kg, po by HPLC analysis; format: ADME, organism-based; set-up: dose 30 mg/kg, route oral, time infinity
How it was run: (§1)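 Wistar rats (180 ± 20 g) were dosed orally at 10, 15 or 30 mg/kg. Heart, liver, spleen, lung, kidney and brain were collected at 0–72 h (n = 6 per point). Tissue was rinsed, blotted and homogenized in saline (0.25 g/1 mL), then spun at 10,000 × g. Supernatant was methanol-extracted, dried under nitrogen at 50 °C, reconstituted in methanol and run on C18 HPLC (acetonitrile 60%/water 40%, 1.0 mL/min).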

[2] = MRT (0 to infinity) in Wistar rat liver at 10 mg/kg, po by HPLC analysis; format: ADME, organism-based
How it was run: (§2)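 Male Wistar rats (180 ± 20 g) received a single oral dose of 10, 15 or 30 mg/kg. Tissues were collected at 0, 0.5, 1, 2, 4, 6, 8, 12, 24, 48 and 72 h (n = 6 per point). Samples of 0.25 g were rinsed, then homogenized in saline (0.25 g/1 mL) and centrifuged at 10,000 × g. Supernatant was methanol-extracted, dried under nitrogen at 50 °C and reconstituted in methanol. Analysis was by C18 HPLC (acetonitrile 60% / water 40%, 1.0 mL/min).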

[3] = MRT (0 to infinity) in Wistar rat Heart at 30 mg/kg, po by HPLC analysis; format: ADME, organism-based; how it was run: as §2
[4] = Cmax in Wistar rat heart at 10 mg/kg, po by HPLC analysis; format: ADME, organism-based; set-up: dose 10 mg/kg, route oral
How it was run: (§3)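 Tissue distribution in male Wistar rats given oral 10, 15 or 30 mg/kg; heart, liver, spleen, lung, kidney and brain collected predose and 0.5–72 h post-dose (n = 6 per time). Tissue rinsed in saline, homogenised 0.25 g/1 mL saline, methanol extraction, dried under nitrogen, reconstituted in methanol. Analysis by reverse-phase C18 HPLC, acetonitrile/water 60:40, 1.0 mL/min, ambient temperature.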

[5] = MRT (0 to 72 hrs) in Wistar rat spleen at 15 mg/kg, po by HPLC analysis; format: ADME, organism-based; how it was run: as §2
[6] = Half life in Wistar rat Heart at 30 mg/kg, po by HPLC analysis; format: ADME, organism-based; how it was run: as §3
[7] = Cmax in Wistar rat spleen at 30 mg/kg, po by HPLC analysis; format: ADME, organism-based; set-up: dose 30 mg/kg, route oral; how it was run: as §3
[8] = AUC (0 to infinity) in Wistar rat lung at 15 mg/kg, po by HPLC analysis; format: ADME, organism-based; set-up: dose 15 mg/kg, route oral, time infinity; how it was run: as §1
[9] = Cmax in Wistar rat liver at 10 mg/kg, po by HPLC analysis; format: ADME, organism-based; set-up: dose 10 mg/kg, route oral; how it was run: as §3
[10] = MRT (0 to 72 hrs) in Wistar rat brain at 15 mg/kg, po by HPLC analysis; format: ADME, organism-based; how it was run: as §3
[11] = Cmax in Wistar rat lung at 10 mg/kg, po by HPLC analysis; format: ADME, organism-based; set-up: dose 10 mg/kg, route oral; how it was run: as §3
[12] = AUC (0 to infinity) in Wistar rat kidney at 10 mg/kg, po by HPLC analysis; format: ADME, organism-based; set-up: dose 10 mg/kg, time infinity, route oral; how it was run: as §1
[13] = Cmax in Wistar rat brain at 10 mg/kg, po by HPLC analysis; format: ADME, organism-based; set-up: dose 10 mg/kg, route oral; how it was run: as §1
[14] = AUC (0 to 72 hrs) in Wistar rat lung at 15 mg/kg, po by HPLC analysis; format: ADME, organism-based; set-up: dose 15 mg/kg, time < 72 hr, route oral; how it was run: as §1
[15] = Cmax in Wistar rat brain at 30 mg/kg, po by HPLC analysis; format: ADME, organism-based; set-up: dose 30 mg/kg, route oral; how it was run: as §1
[16] = AUC (0 to 72 hrs) in Wistar rat liver at 15 mg/kg, po by HPLC analysis; format: ADME, organism-based; set-up: dose 15 mg/kg, time < 72 hr, route oral; how it was run: as §1
[17] = Cmax in Wistar rat kidney at 10 mg/kg, po by HPLC analysis; format: ADME, organism-based; set-up: dose 10 mg/kg, route oral; how it was run: as §3
[18] = MRT (0 to infinity) in Wistar rat spleen at 30 mg/kg, po by HPLC analysis; format: ADME, organism-based; how it was run: as §2
[19] = Cmax in Wistar rat liver at 15 mg/kg, po by HPLC analysis; format: ADME, organism-based; set-up: dose 15 mg/kg, route oral; how it was run: as §3
[20] = MRT (0 to 72 hrs) in Wistar rat spleen at 10 mg/kg, po by HPLC analysis; format: ADME, organism-based; how it was run: as §2
[21] = MRT (0 to 72 hrs) in Wistar rat plasma at 30 mg/kg, po by HPLC analysis; format: ADME, organism-based
How it was run: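 Male Wistar rats (180 ± 20 g), 6 per dose group, each given a single oral dose. Blood was drawn by retro-orbital puncture into heparin at predose and at 0.5, 1, 2, 4, 6, 8, 12, 24, 48 and 72 h, then spun at 4000 × g and 4 °C. Plasma with internal standard was acetonitrile-precipitated, filtered and run on reverse-phase C18 HPLC (0.02 mol/L KH2PO4 55% / acetonitrile 45%, 1.0 mL/min). Calibration standards were 0.1–10 µg/mL, fitted by peak-height ratio with 1/conc² weighting.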

[22] = MRT (0 to infinity) in Wistar rat spleen at 15 mg/kg, po by HPLC analysis; format: ADME, organism-based; how it was run: as §2
[23] = MRT (0 to 72 hrs) in Wistar rat lung at 10 mg/kg, po by HPLC analysis; format: ADME, organism-based; how it was run: as §2
[24] = AUC (0 to 72 hrs) in Wistar rat brain at 10 mg/kg, po by HPLC analysis; format: ADME, organism-based; set-up: time < 72 hr, dose 10 mg/kg, route oral; how it was run: as §1
[25] = AUC (0 to 72 hrs) in Wistar rat plasma at 15 mg/kg, po by HPLC analysis; format: ADME, organism-based; set-up: dose 15 mg/kg, time < 72 hr, route oral
How it was run: (§4)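 Male Wistar rats (180 ± 20 g, n = 6 per group) got one oral dose. Heparinized blood was taken by retro-orbital puncture before dosing and at 0.5–72 h. Plasma was spun at 4000 × g, 4 °C, 10 min, spiked with internal standard and protein-precipitated with acetonitrile. Analysis was reverse-phase C18 HPLC (0.02 mol/L KH2PO4 55%/acetonitrile 45%, 1.0 mL/min). Calibration used 0.1–10 µg/mL, peak-height ratio, weighting concentration^-2.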

[26] = Toxicity in ICR mouse assessed as mortality at 1500 mg/kg, ig after 2 weeks; format: organism-based; details: in vivo, po
[27] = Half life in Wistar rat spleen at 10 mg/kg, po by HPLC analysis; format: ADME, organism-based; how it was run: as §3
[28] = Toxicity in ICR mouse assessed as mortality at 1875 mg/kg, ig after 2 weeks; format: organism-based; details: in vivo, po
[29] = AUC (0 to infinity) in Wistar rat liver at 15 mg/kg, po by HPLC analysis; format: ADME, organism-based; set-up: dose 15 mg/kg, route oral, time infinity; how it was run: as §1
[30] = AUC (0 to 72 hrs) in Wistar rat spleen at 30 mg/kg, po by HPLC analysis; format: ADME, organism-based; set-up: dose 30 mg/kg, time < 72 hr, route oral; how it was run: as §1
[31] = Cmax in Wistar rat lung at 15 mg/kg, po by HPLC analysis; format: ADME, organism-based; set-up: dose 15 mg/kg, route oral; how it was run: as §3
[32] = AUC (0 to 72 hrs) in Wistar rat plasma at 30 mg/kg, po by HPLC analysis; format: ADME, organism-based; set-up: time < 72 hr, dose 30 mg/kg, route oral; how it was run: as §4
Rattus norvegicus = test: Toxicity in rat model assessed as effect on heart rate at 10 to 15 mg/kg, po up to 24 hrs; format: organism-based; details: in vivo
[33] = Half life in Wistar rat plasma at 30 mg/kg, po by HPLC analysis; format: ADME, organism-based
[34] = MRT (0 to infinity) in Wistar rat spleen at 10 mg/kg, po by HPLC analysis; format: ADME, organism-based; how it was run: as §2
[35] = Tmax in Wistar rat Heart at 10 mg/kg, po by HPLC analysis; format: ADME, organism-based; how it was run: as §2

SMILES: CCCCC1=NC2(CCCC2)C(=O)N1Cc1ccc2c(ccn2-c2ccccc2-c2nnn[nH]2)c1
- AUC(0-inf) [1]: 1790 ng·h/mL
- MRT inf [2]: 3.58 h
- MRT inf [3]: 28.1 h
- Cmax [4]: 105 ng/mL
- MRT last [5]: 9.71 h
- half-life [6]: 20.2 h
- Cmax [7]: 1880 ng/mL
- AUC(0-inf) [8]: 1350 ng·h/mL
- Cmax [9]: 721 ng/mL
- MRT last [10]: 11.6 h
- Cmax [11]: 62.1 ng/mL
- AUC(0-inf) [12]: 10800 ng·h/mL
- Cmax [13]: 37.2 ng/mL
- AUC(0-t) at 72 h [14]: 1350 ng·h/mL
- Cmax [15]: 196 ng/mL
- AUC(0-t) at 72 h [16]: 4890 ng·h/mL
- Cmax [17]: 180 ng/mL
- MRT inf [18]: 20.4 h
- Cmax [19]: 1230 ng/mL
- MRT last [20]: 20.2 h
- MRT last [21]: 12.9 h
- MRT inf [22]: 13.1 h
- MRT last [23]: 10.6 h
- AUC(0-t) at 72 h [24]: 346 ng·h/mL
- AUC(0-t) at 72 h [25]: 26500 ng·h/mL
- mortality at 336 h [26]: 50%
- half-life [27]: 17.9 h
- mortality at 336 h [28]: 60%
- AUC(0-inf) [29]: 23500 ng·h/mL
- AUC(0-t) at 72 h [30]: 18900 ng·h/mL
- Cmax [31]: 369 ng/mL
- AUC(0-t) at 72 h [32]: 89500 ng·h/mL
- Activity (Rattus norvegicus): Non-Toxic
- half-life [33]: 9.93 h
- MRT inf [34]: 30.4 h
- Tmax [35]: 4 h
